Molecules are shown by their SMILES. Residues, ends and D or L forms follow the SMILES beside them.

For assay [1], the species on record is Rattus norvegicus. Briefly: In vitro antiuterotonic activity in rat oxytocic bioassay in the absence of Mg2+. The note with it: read-out: pA2 (converted). Format: functional.
The species named for assay [2] is Rattus norvegicus. Briefly: Inhibition of pressor response to exogenous AVP in the pitched rat preparation. The settings on record: read-out: pA2 (converted). Format: functional, organism-based. In short, it runs like this: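 Pressor test in pitched rats. Reported as the negative decadic log of the effective dose (mol/kg) that reduces the effect of a 1×10^-5 mg AVP dose to the level of […] AVP. Values are mean ± SE.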

In a further assay the target is Vasopressin V1 receptor (Rattus norvegicus, UniProt P48974+P30560). As to the kind of experiment: Inhibition of radioligand [3H]AVP binding to V1 receptor in rat liver plasma membrane. The format is cell membranes. The method, boiled down:
(§1)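 Competition binding with 10 nM [3H]AVP (17.4 Ci/mmol) and varying concentrations of unlabeled peptide. V1 used rat liver plasma membranes prepared by two-phase polymer separation. V2 used bovine kidney inner medulla membranes prepared by differential centrifugation. Kd came from a weighted nonlinear least-squares fit to logistic curves.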

Another assay deals with Vasopressin V2 receptor (Bos taurus, UniProt P48044). Briefly: Inhibition of radioligand [3H]AVP binding to V2 receptor in bovine kidney inner medulla membrane. In short, it runs like this: as §1
In assay [3] the test system is Rattus norvegicus. Briefly: In vivo antiuterotonic activity in the rat uterotonic assay. Format: functional, organism-based. The note with it: read-out: pA2 (converted).
For assay [4], the species on record is Rattus norvegicus. As to the kind of experiment: In vitro antiuterotonic activity in rat oxytocic bioassay in the presence of 1 mM Mg2+. The format is functional. The note with it: read-out: pA2 (converted). In short, it runs like this:
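Isolated rat uterus in medium containing 1 mM Mg2+, with oxytocin-induced contractions challenged by the antagonist.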

Assay [5] is described as follows: Selectivity aUT/aP ratio of the compound. The format is functional. In short, it runs like this:
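Reciprocal of the ratio of effective doses in the uterotonic in vitro test (mol/L) and the pressor test (mol/kg). Where given in parentheses, the reciprocal of the ratio of the uterotonic in vivo dose (mol/kg) to the pressor dose (mol/kg).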

Vasopressin V2 receptor, sequence (P48044 whole entry): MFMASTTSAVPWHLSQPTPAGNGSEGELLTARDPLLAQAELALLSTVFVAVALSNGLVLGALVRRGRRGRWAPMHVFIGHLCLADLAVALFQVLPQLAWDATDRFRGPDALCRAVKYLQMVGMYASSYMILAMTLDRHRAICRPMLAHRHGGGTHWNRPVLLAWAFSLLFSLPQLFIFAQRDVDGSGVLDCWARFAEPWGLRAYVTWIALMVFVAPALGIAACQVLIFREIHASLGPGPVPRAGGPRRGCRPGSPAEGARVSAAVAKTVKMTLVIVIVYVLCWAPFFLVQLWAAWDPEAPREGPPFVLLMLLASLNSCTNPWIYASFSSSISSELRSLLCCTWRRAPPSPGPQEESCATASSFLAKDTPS

For `CN(CC(=O)N[C@@H](CCCN=C(N)N)C(=O)NCC(N)=O)C(=O)[C@@H]1CSSC2(CCCCC2)CC(=O)N[C@@H](Cc2ccc(O)cc2)C(=O)N[C@@H](Cc2ccccc2)C(=O)N[C@@H](CCC(N)=O)C(=O)N[C@@H](CC(N)=O)C(=O)N1`, the results for the Kb in the assay listed under Rattus norvegicus [1] and in the assay filed under Rattus norvegicus [2] were 112 nM and 11.7 nM, respectively.
In general, Kd refers to the constant that tells how readily two partners part at equilibrium. Read a low Kd as a tighter complex. On to `CN(CC(=O)N[C@@H](CCCNC(=N)N)C(=O)NCC(N)=O)C(=O)[C@@H]1CSSC2(CCCCC2)CC(=O)N[C@@H](Cc2ccc(O)cc2)C(=O)N[C@@H](Cc2ccccc2)C(=O)N[C@@H](CCC(N)=O)C(=O)N[C@@H](CC(N)=O)C(=O)N1`, for which the dissociation constant Kd at Vasopressin V1 receptor was determined as 0.59 nM; at Vasopressin V2 receptor it was 240 nM.
As for `CC[C@H](C)[C@@H]1NC(=O)[C@@H](Cc2ccc(OC)cc2)NC(=O)CC2(CCCCC2)SSC[C@@H](C(=O)N2CCC[C@H]2C(=O)N[C@@H](CCCN)C(=O)NCC(N)=O)NC(=O)[C@H](CC(N)=O)NC(=O)[C@H](CCC(N)=O)NC1=O`, the Kb was 3.02 nM in the assay listed under Rattus norvegicus [1] and 11 nM in the assay listed under Rattus norvegicus [2].
For the molecule `CC[C@H](C)[C@@H]1NC(=O)[C@@H](Cc2ccc(OC)cc2)NC(=O)CC2(CCCCC2)SSC[C@@H](C(=O)N(C)CC(=O)N[C@@H](CCCN=C(N)N)C(=O)NCC(N)=O)NC(=O)[C@H](CC(N)=O)NC(=O)[C@H](CCC(N)=O)NC1=O`, the Kd at Vasopressin V1 receptor came out at 2 nM; at Vasopressin V2 receptor, 811 nM. Also, the Kb in the assay on Rattus norvegicus [3] is 31.6 nM; in the assay listed under Rattus norvegicus [1] it was 2.51 nM; in the assay listed under Rattus norvegicus [4] it was 6.31 nM; in the assay filed under Rattus norvegicus [2], 20 nM.
Consider `NC(=O)CC[C@@H]1NC(=O)[C@H](Cc2ccccc2)NC(=O)[C@H](Cc2ccc(O)cc2)NC(=O)CC2(CCCCC2)SSC[C@H](C(=O)N2CCC[C@H]2C(=O)N[C@@H](CCCN=C(N)N)C(=O)NCC(N)=O)NC(=O)[C@H](CC(N)=O)NC1=O`, for which, in assay [5], the Ratio turned out to be 0.6.
Turning to `CC[C@H](C)[C@@H]1NC(=O)[C@@H](Cc2c[nH]c3ccccc23)NC(=O)CC2(CCCCC2)SSC[C@@H](C(=O)N(C)CC(=O)N[C@@H](CCCN=C(N)N)C(=O)NCC(N)=O)NC(=O)[C@H](CC(N)=O)NC(=O)[C@H](CCC(N)=O)NC1=O` (HELM PEPTIDE1{[dW].I.Q.N.C.[Sar].R.G.[am]}|CHEM1{[O=C(CC1(S[*:2])CCCCC1)[*:1]]}$PEPTIDE1,CHEM1,1:R1-1:R1|PEPTIDE1,CHEM1,5:R3-1:R2$$$V2.0), the Kd on Vasopressin V1 receptor was 3.8 nM; on Vasopressin V2 receptor it was 300000 nM. In addition, the Kb with Rattus norvegicus [3] was 31.6 nM; in the assay listed under Rattus norvegicus [1], 12.6 nM; in the assay filed under Rattus norvegicus [4], 20 nM; in the assay filed under Rattus norvegicus [2] it was 31.6 nM.
`CC[C@H](C)C1NC(=O)CC2(CCCCC2)SSC[C@@H](C(=O)N(C)CC(=O)N[C@@H](CCCN=C(N)N)C(=O)NCC(N)=O)NC(=O)[C@H](CC(N)=O)NC(=O)[C@H](CCC(N)=O)NC(=O)[C@H](Cc2ccccc2)NC1=O` (stereo in doubt): the values for the dissociation constant (Kd) on Vasopressin V1 receptor and at Vasopressin V2 receptor were 8.28 nM and 182 nM, respectively. Moreover, the Kb was 251 nM in the assay with Rattus norvegicus [3], 31.6 nM in the assay filed under Rattus norvegicus [1], 100 nM in the assay listed under Rattus norvegicus [4] and 63.1 nM in the assay filed under Rattus norvegicus [2].
For `CN(CC(=O)N[C@@H](CCCN=C(N)N)C(=O)NCC(N)=O)C(=O)[C@@H]1CSSC2(CCCCC2)CC(=O)NC(Cc2ccccc2)C(=O)NC(Cc2ccccc2)C(=O)N[C@@H](CCC(N)=O)C(=O)N[C@@H](CC(N)=O)C(=O)N1` (stereo in doubt), the results for the Kd on Vasopressin V1 receptor and on Vasopressin V2 receptor were 0.96 nM and 98 nM, respectively. The Kb was 25.1 nM in the assay with Rattus norvegicus [3], 7.94 nM in the assay filed under Rattus norvegicus [1] and 15.8 nM in the assay filed under Rattus norvegicus [2]. In addition, in assay [5], the Ratio came to 2.
Turning to `CN(CC(=O)N[C@@H](CCCN=C(N)N)C(=O)NCC(N)=O)C(=O)[C@@H]1CSSC2(CCCCC2)CC(=O)NC(Cc2ccc(O)cc2)C(=O)N[C@@H](Cc2ccccc2)C(=O)N[C@@H](CCC(N)=O)C(=O)N[C@@H](CC(N)=O)C(=O)N1` (stereo in doubt), the Kd at Vasopressin V1 receptor worked out at 0.22 nM; on Vasopressin V2 receptor, 230 nM. In addition, the values for the Kb in the assay with Rattus norvegicus [3], in the assay filed under Rattus norvegicus [1] and in the assay filed under Rattus norvegicus [2] were 100 nM, 10 nM and 10 nM, respectively.
As to `CC[C@H](C)[C@@H]1NC(=O)C(Cc2ccccc2)NC(=O)CC2(CCCCC2)SSC[C@H](C(=O)N(C)CC(=O)N[C@@H](CCCN=C(N)N)C(=O)NCC(N)=O)NC(=O)[C@H](CC(N)=O)NC(=O)[C@H](CCC(N)=O)NC1=O` (stereo in doubt), the equilibrium dissociation constant (Kd) at Vasopressin V1 receptor amounted to 8.28 nM; on Vasopressin V2 receptor, 311 nM. Moreover, the Kb was 39.8 nM in the assay on Rattus norvegicus [3], 10 nM in the assay listed under Rattus norvegicus [1], 10 nM in the assay listed under Rattus norvegicus [4] and 100 nM in the assay listed under Rattus norvegicus [2]. Further, the Ratio in assay [5] was 10.
`CCOc1ccc(CC2NC(=O)CC3(CCCCC3)SSC[C@H](C(=O)N(C)CC(=O)N[C@@H](CCCN=C(N)N)C(=O)NCC(N)=O)NC(=O)[C@H](CC(N)=O)NC(=O)[C@H](CCC(N)=O)NC(=O)[C@H]([C@@H](C)CC)NC2=O)cc1` (stereo in doubt): the Kd at Vasopressin V1 receptor turned out to be 13.1 nM; on Vasopressin V2 receptor, 35 nM. The Kb in the assay on Rattus norvegicus [3] is 31.6 nM; in the assay listed under Rattus norvegicus [1], 5.01 nM; in the assay filed under Rattus norvegicus [4], 7.94 nM; in the assay listed under Rattus norvegicus [2], 398 nM. In assay [5], the Ratio was 80.
`CCOc1ccc(CC2NC(=O)CC3(CCCCC3)SSC[C@@H](C(=O)N(C)CC(=O)N[C@@H](CCCN=C(N)N)C(=O)NCC(N)=O)NC(=O)[C@H](CC(N)=O)NC(=O)[C@H](CCC(N)=O)NC(=O)[C@H](Cc3ccccc3)NC2=O)cc1` (stereo in doubt): the dissociation constant (Kd) at Vasopressin V1 receptor is 0.32 nM; at Vasopressin V2 receptor, 29 nM. The Kb is 79.4 nM with Rattus norvegicus [3], 3.98 nM in the assay filed under Rattus norvegicus [1] and 10 nM in the assay filed under Rattus norvegicus [2]. For the same molecule, the Ratio in assay [5] came out at 2.5.
Take `CC[C@H](C)[C@@H]1NC(=O)C(Cc2ccccc2)NC(=O)CCSSC[C@H](C(=O)N(C)CC(=O)N[C@@H](CCCN=C(N)N)C(=O)NCC(N)=O)NC(=O)[C@H](CC(N)=O)NC(=O)[C@H](CCC(N)=O)NC1=O` (stereo in doubt) [listing 1 of 2 here]: the Kb in the assay on Rattus norvegicus [3] is 39.8 nM; in the assay listed under Rattus norvegicus [1], 5.01 nM; in the assay listed under Rattus norvegicus [4], 10 nM; in the assay filed under Rattus norvegicus [2] it was 398 nM.
For the molecule `CC[C@H](C)[C@@H]1NC(=O)C(Cc2ccccc2)NC(=O)CCSSC[C@H](C(=O)N(C)CC(=O)N[C@@H](CCCN=C(N)N)C(=O)NCC(N)=O)NC(=O)[C@H](CC(N)=O)NC(=O)[C@H](CCC(N)=O)NC1=O` (stereo in doubt) [listing 2 of 2 here], the values for the equilibrium dissociation constant (Kd) at Vasopressin V1 receptor and on Vasopressin V2 receptor were 50.1 nM and 421 nM, respectively.

Values taken from ChEMBL document CHEMBL1127478 (J Med Chem, 1994).
